Data taken from ChEMBL document CHEMBL1145814, “Antiretroviral activity of semisynthetic derivatives of glycopeptide antibiotics” (J Med Chem, 2003).
≈ marks a conversion by molar mass, not a printed value.

Assays:
[1] = species on record: Mus musculus; experiment: Minimal inhibitory concentration required to cause a microscopic detectable alteration of C3H/3T3 embryo murine fibroblast cell morphology; assay type: functional
Procedure, shortened: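 Uninfected C3H/3T3 murine embryo fibroblast cultures were exposed to test compound and checked microscopically for changes in cell morphology. The MIC is the concentration causing a microscopically detectable alteration of morphology.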

[2] = tested on: CCRF-CEM; experiment: Inhibitory concentration against proliferation of human T-lymphocytic (CEM) cells; assay type: functional, cell-based; settings: Homo sapiens, CCRF-CEM
Procedure, shortened: (§1)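 (5–7.5) × 10^4 cells per well were incubated with test compound at 37 °C in a humidified CO2 atmosphere. L1210 murine leukemia cells grew for 48 h, and CEM and Molt4/clone 8 human lymphocytes grew for 72 h. Cells were then counted with a Coulter counter. IC50 is the concentration inhibiting proliferation by 50%.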

[3] = tested on: Human immunodeficiency virus 2; experiment: Concentration required to protect human T-lymphocytic cells against the cytopathogenicity of HIV-2; assay type: functional, organism-based; settings: Human immunodeficiency virus 2
[4] = tested on: Human immunodeficiency virus 1; experiment: Effective concentration of compound required to protect human T-lymphocytic cells against the cytopathogenicity of HIV-1; assay type: functional, organism-based; settings: Human immunodeficiency virus 1
[5] = tested on: L1210; experiment: Inhibitory concentration of compound against proliferation of murine lukemia cells L1210 was determined; assay type: functional, cell-based; settings: Mus musculus; procedure, shortened: as §1
[6] = tested on: MOLT-4; experiment: Inhibitory concentration of compound against proliferation of human T-lymphocytic cells MOLT-4/C8 was determined; assay type: functional, cell-based; procedure, shortened: as §1
[7] = species on record: Mus musculus; experiment: Effective concentration of compound required to protect C3H/3T3 embryo murine fibroblasts against the MSV induced transformation; assay type: functional, organism-based; settings: Mus musculus, C3H/3T3
Procedure, shortened: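 Monolayer murine embryo fibroblast C3H/3T3 cultures were infected with Moloney murine sarcoma virus at 75 focus-forming units and cultured with test compound. Transformation was examined microscopically on day 6 postinfection. EC50 is the concentration protecting cells against MSV-induced transformation by 50%.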

IC50 [2] [µM] | EC50 [3] [µM] | EC50 [4] [µM] | IC50 [5] [µM] | IC50 [6] [µM] | SMILES | MIC [1] [µM] | EC50 [7] [µM]
> 500 | 17 | 15 | > 500 | > 500 | NCCCCCCNC(=O)[C@@H]1NC(=O)C2NC(=O)C(NC(=O)C3NC(=O)C4NC(=O)C(Cc5ccc(c(Cl)c5)Oc5cc3cc(c5O)Oc3ccc(cc3Cl)C2O)NC(=O)C(N)c2ccc(O)c(c2)Oc2cc(O)cc4c2)c2ccc(O)c(c2)-c2c(O)cc(O)cc21 (some centres not stated) | 20 (≈ 25.9 µg/mL) | > 4
106 | > 50 | 22 | 136 | 72 | CN[C@H](CC(C)C)C(=O)N[C@H]1C(=O)N[C@@H](CC(N)=O)C(=O)N[C@H]2C(=O)N[C@H]3C(=O)N[C@H](C(=O)N[C@H](C(=O)O)c4cc(O)c(CNCc5ccc(-c6ccc(Cl)cc6)cc5)c(O)c4-c4cc3ccc4O)[C@H](O[C@H]3C[C@](C)(N)[C@@H](O)[C@H](C)O3)c3ccc(cc3)Oc3cc2cc(c3O[C@@H]2O[C@H](CO)[C@@H](O)[C@H](O)[C@H]2O[C@H]2C[C@](C)(N)[C@@H](O)[C@H](C)O2)Oc2ccc(cc2Cl)[C@H]1O | > 20 | > 4
35 | > 10 | > 10 | 41 | 34 | CN[C@H](CC(C)C)C(=O)N[C@H]1C(=O)N[C@@H](CC(N)=O)C(=O)N[C@H]2C(=O)N[C@H]3C(=O)N[C@H](C(=O)N[C@H](C(=O)NCc4ccc(-c5ccccc5)cc4)c4cc(O)cc(O)c4-c4cc3ccc4O)[C@H](O[C@H]3C[C@](C)(N)[C@@H](O)[C@H](C)O3)c3ccc(cc3)Oc3cc2cc(c3O[C@@H]2O[C@H](CO)[C@@H](O)[C@H](O)[C@H]2O[C@H]2C[C@](C)(N)[C@@H](O)[C@H](C)O2)Oc2ccc(cc2Cl)[C@H]1O | 4 (≈ 6.89 µg/mL) | > 0.8
248 | 15 | 9.5 | 364 | > 500 | COC(=O)[C@@H]1NC(=O)C2NC(=O)C(NC(=O)C3NC(=O)C4NC(=O)C(Cc5ccc(c(Cl)c5)Oc5cc3cc(c5O)Oc3ccc(cc3Cl)C2O)NC(=O)C(N)c2ccc(O)c(c2)Oc2cc(O)cc4c2)c2ccc(O)c(c2)-c2c(O)cc(O)cc21 (some centres not stated) | > 100 | 12
> 500 | > 250 | 115 | > 500 | > 500 | CNC1C(=O)NC2Cc3ccc(cc3)Oc3cc4cc(c3OC3OC(C(=O)O)C(O)C(O)C3N)Oc3ccc(cc3Cl)C(O)C3NC(=O)C(NC(=O)C4NC(=O)C(NC2=O)c2cc(cc(O)c2Cl)Oc2cc1ccc2O)c1ccc(O)c(c1)-c1c(O)cc(O)cc1[C@H](C(=O)O)NC3=O (some centres not stated) | > 100 | > 100
> 500 | 190 | 80 | > 500 | > 500 | CNC(=O)[C@@H]1NC(=O)C2NC(=O)C(NC(=O)C3NC(=O)C4NC(=O)C(NC(=O)C(N)c5ccc(O)c(c5)Oc5cc(O)cc4c5)C(O)c4ccc(c(Cl)c4)Oc4cc3cc(c4O[C@@H]3O[C@@H](CO)[C@@H](O)[C@H](O)[C@@H]3NC(=O)CCCCCCC(C)C)Oc3ccc(cc3Cl)C2O[C@@H]2O[C@@H](CO)[C@@H](O)[C@H](O)[C@@H]2NC(C)=O)c2ccc(O)c(c2)-c2c(O[C@H]3O[C@H](CO)[C@@H](O)[C@@H](O)[C@@H]3O)cc(O)cc21 (some centres not stated) | > 100 | 75
> 500 | 100 | 17 | > 500 | > 500 | CC(=O)N[C@@H]1[C@H](OC2c3ccc(c(Cl)c3)Oc3cc4cc(c3O[C@@H]3O[C@@H](CO)[C@@H](O)[C@H](O)[C@@H]3NC(=O)CCCCCCC(C)C)Oc3ccc(cc3Cl)C(O)C3NC(=O)C(N)c5ccc(O)c(c5)Oc5cc(O)cc(c5)C(NC3=O)C(=O)NC4C(=O)NC3C(=O)NC2C(=O)N[C@@H](C(=O)O)c2cc(O)cc(O[C@H]4O[C@H](CO)[C@@H](O)[C@@H](O)[C@@H]4O)c2-c2cc3ccc2O)O[C@@H](CO)[C@@H](O)[C@@H]1O (some centres not stated) | > 100 | > 100
83 | 4 | 10 | 33 | 39 | O=C1NC2C(=O)NC3C(=O)NC4C(=O)NC(C(=O)N[C@@H](C(=O)O)c5cc(O)cc(O)c5-c5cc4ccc5O)C(O)c4ccc(c(Cl)c4)Oc4cc3cc(c4O)Oc3ccc(cc3Cl)CC1NC(=O)C(NC(=O)C13CC4CC(CC(C4)C1)C3)c1ccc(O)c(c1)Oc1cc(O)cc2c1 (some centres not stated) | 100 (≈ 136 µg/mL) | 11
> 100 | 12 | 9.7 | > 100 | > 100 | CCCCc1ccc(CNCc2c(O)cc3c(c2O)-c2cc(ccc2O)C2NC(=O)C4NC(=O)C5NC(=O)C(Cc6ccc(c(Cl)c6)Oc6cc4cc(c6O)Oc4ccc(cc4Cl)C(O)C(NC2=O)C(=O)N[C@H]3C(=O)NC)NC(=O)C(N)c2ccc(O)c(c2)Oc2cc(O)cc5c2)cc1 (some centres not stated) | 20 (≈ 27.7 µg/mL) | > 4
> 100 | 3.5 | 4 | 84 | > 100 | CNC(=O)[C@@H]1NC(=O)C2NC(=O)C(NC(=O)C3NC(=O)C(CC(N)=O)NC(=O)C(NC(=O)C(CC(C)C)N(C)C(=O)OC(C)(C)C)C(O)c4ccc(c(Cl)c4)Oc4cc3cc(c4O)Oc3ccc(cc3)C2O)c2ccc(O)c(c2)-c2c1cc(O)c(CN1CCN(Cc3ccc(-c4ccccc4)cc3)CC1)c2O (some centres not stated) | 20 (≈ 29.7 µg/mL) | > 4

SMILES | IC50 [2] [µM] | EC50 [3] [µM] | EC50 [4] [µM] | IC50 [5] [µM] | IC50 [6] [µM] | MIC [1] [µM] | EC50 [7] [µM]
CN[C@H](CC(C)C)C(=O)N[C@H]1C(=O)N[C@@H](CC(N)=O)C(=O)N[C@H]2C(=O)N[C@H]3C(=O)N[C@H](C(=O)N[C@H](C(=O)O)c4cc(O)cc(O)c4-c4cc3ccc4O)[C@H](O)c3ccc(c(Cl)c3)Oc3cc2cc(c3O[C@@H]2O[C@H](CO)[C@@H](O)[C@H](O)[C@H]2O[C@H]2C[C@](C)(N)[C@H](O)[C@H](C)O2)Oc2ccc(cc2Cl)[C@H]1O [VANCOMYCIN] | > 500 | > 250 | > 250 | > 500 | > 500 | > 100 | > 100
